Screens from PubChem BioAssay.
bCat KO growth – beta-catenin-lacking colon tumor cell growth suppression; AID 818; hit rate 1.5% among 140,000; HCT116 beta-catenin knockout viability, CellTiter-Glo, 60 h; hits give low values; viability, % at 10 µM;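 active means viability at or under a set limit, the compound median less 4 SD, cut at about 6% in these data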;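 further: 0% = Hyamine 1622 control at 20 µM and 100% = untreated cell control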
HCT116 PTEN-null – PTEN-deleted cell growth suppression; HCT116 PTEN-null viability, CellTiter-Glo, 60 h; hits give low values; viability, % at 10 µM; hit rate 1.2% among 140,000; AID 827;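 active means viability at or below a set limit, 4 SD under the median of all tested compounds, cut at about 3.7% in these data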;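 further: PTEN knockout HCT116 line with beta catenin targeted HCT116 as companion control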
H69AR inhibit – blocks growth of human H69AR lung tumor cells | viability, % at 10 µM | hit rate 6% among 85,000 | H69AR lung tumor viability, ATP luminescence, 72 h; hits give low values;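 active means viability at or below 40%; inactive means viability above 40%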;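 further: multidrug resistant small cell line overexpressing MRP-1 efflux transporter; 100% = mean luminescence of untreated control wells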
PTK2B oligo ant – blocks oligomerization of human Pyk2 in cells; Q14289; Q293 cells, Pyk2 FERM NanoBiT luminescence; hits give low values; z-score (the deposit names both 25 µM and 10 µM); hit rate 0.83% among 99,000;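 active means Z-score of -3 or lower, scaled per plate to the spread of control and sample wells; inactive means z-score above -3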;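 further: negative z-score means lost luminescence so less FERM oligomerization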
Target sequence (Q14289 whole entry, looked up): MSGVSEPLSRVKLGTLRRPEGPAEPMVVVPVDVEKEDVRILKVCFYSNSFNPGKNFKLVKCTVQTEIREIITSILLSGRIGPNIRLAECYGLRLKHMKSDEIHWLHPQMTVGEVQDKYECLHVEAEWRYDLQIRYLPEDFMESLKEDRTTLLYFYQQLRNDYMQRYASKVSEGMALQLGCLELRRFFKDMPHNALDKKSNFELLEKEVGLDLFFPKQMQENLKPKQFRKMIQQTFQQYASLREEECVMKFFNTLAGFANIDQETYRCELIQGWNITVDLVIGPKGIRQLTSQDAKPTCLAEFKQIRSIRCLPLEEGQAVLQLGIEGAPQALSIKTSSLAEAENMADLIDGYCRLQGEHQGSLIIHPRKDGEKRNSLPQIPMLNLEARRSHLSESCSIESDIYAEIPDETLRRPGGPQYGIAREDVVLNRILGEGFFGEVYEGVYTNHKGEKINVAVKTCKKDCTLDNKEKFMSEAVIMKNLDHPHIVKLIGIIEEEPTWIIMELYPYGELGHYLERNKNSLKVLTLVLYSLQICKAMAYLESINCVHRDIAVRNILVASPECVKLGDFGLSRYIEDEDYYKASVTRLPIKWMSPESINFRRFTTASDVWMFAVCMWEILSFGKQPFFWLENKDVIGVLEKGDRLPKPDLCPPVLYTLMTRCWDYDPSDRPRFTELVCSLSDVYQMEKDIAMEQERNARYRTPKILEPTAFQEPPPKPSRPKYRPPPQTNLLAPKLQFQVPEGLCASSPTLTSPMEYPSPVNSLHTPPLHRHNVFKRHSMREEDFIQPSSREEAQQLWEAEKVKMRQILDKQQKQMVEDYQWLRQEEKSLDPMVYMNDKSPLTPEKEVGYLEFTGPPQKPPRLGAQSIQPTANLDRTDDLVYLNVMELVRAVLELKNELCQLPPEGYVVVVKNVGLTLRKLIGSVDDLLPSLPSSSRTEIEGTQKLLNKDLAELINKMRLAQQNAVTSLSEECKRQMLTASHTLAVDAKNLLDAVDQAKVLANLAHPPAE
Fibroblast inh – blocks proliferation of human lung fibroblasts. LL 47 human lung fibroblast viability, ATP luminescence; hits give low values. viability, % at 10 µM. hit rate 1.1% among 85,000. AID 719;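 active means viability at or below 50% in the single dose screen; inactive means viability above 50%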;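 further: compound exposure lasted 72 h before the ATP readout; 100% = median luminescence of untreated cell-only wells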
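Material: human lung fibroblast line LL 47, low passage; Evaluation: viability percentage against median untreated-cell control; Buffer or medium: 15% FBS in IMEM; Incubation: 72 h compound exposure at 37 °C after overnight plating; Dosing: 0.1% DMSO in all compound wells; Measured by: CellTiter-Glo luminescence.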
HUVEC prolif 384 – inhibitors of human endothelial cell proliferation; AID 648; hit rate 1.1% among 86,000; viability, % at 10 µM (by protocol); HUVEC proliferation, CellTiter-Glo luminescence, 72 h; hits give low values;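 active means viability at or below 30%; inactive means viability above 30%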;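 further: 100% = median luminescence of DMSO-only cell control wells on each plate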
* = called active by the depositor; x = no result shown. Only a selection was taken, and hits are over-represented in it overall.

SMILES | bCat KO growth | HCT116 PTEN-null | H69AR inhibit | PTK2B oligo ant | Fibroblast inh | HUVEC prolif 384
COc1cc(C2C3=C(CC(C)(C)CC3=O)OC(N)=C2[N+](=O)[O-])ccc1O (stereo not drawn) | 90.5 | 87.8 | x | x | x | x
CCOC(=O)CCP(=O)(O)C(O)c1ccccc1 (stereo not drawn) | 101.5 | 102.2 | 94.5 | 0.01 | 97.9 | 93.2
Cc1cc(C(=O)NCC2CCCO2)n(-c2ccccc2)n1 (stereo not drawn) | 96.0 | 96.8 | 94.1 | x | 99.5 | 96.6
O=C(CSc1nnc(-c2ccccc2)c(-c2ccccc2)n1)Nc1ccc(Br)cn1 | 30.2 | 42.4 | x | x | x | x
CCC(CO)NCc1ccc2c(c1)n(C)c(=O)n2C (stereo not drawn) | 104.9 | 97.5 | 98.0 | 0.57 | 94.3 | 95.4
N#CCCn1nnc2ccccc21 | 6.0* | 5.5 | 85.3 | 0.34 | 99.4 | 95.6
COc1ccc(NC2(c3ccc(Cl)cc3)C(=O)c3ccccc3C2=O)cc1 | 96.9 | 95.8 | x | -0.61 | x | x
CC(C)CC(NS(=O)(=O)c1ccccc1)C(=O)O (stereo not drawn) | 97.0 | 103.7 | 91.7 | -0.42 | 104.3 | 100.0
Cc1oc(C)c2c(=O)ccc3c(c12)OC(N)=C(C#N)C3c1ccccc1 (stereo not drawn) | 83.2 | 91.6 | 91.0 | 0.15 | 88.5 | 62.9
COc1cccc(C(=O)Nc2cccc(C(=O)NC3=NN(c4c(Cl)cc(Cl)cc4Cl)C(=O)C3)c2)c1 | 104.2 | 100.1 | 84.8 | -1.38 | 99.8 | 67.4
COc1ccc2[nH]c(=O)c(CN(Cc3nnnn3Cc3ccco3)C3CCCCC3)cc2c1 | 75.5 | 67.2 | 38.2* | 0.13 | 96.8 | 68.8
O=C(c1ccc(S(=O)(=O)c2ccccc2Cl)c([N+](=O)[O-])c1)N1CCCCCC1 | 19.7 | 24.9 | x | x | x | x
CCOC(=O)N1CC=C2C(C#N)=C(N)C(C#N)(C#N)[C@H](c3ccc(OCC)c(OCC)c3)[C@H]2C1 | 93.5 | 97.3 | 26.1* | -1.51 | 78.7 | 60.2
O=C(NCc1ccco1)c1cc(-c2cccs2)nc2ccccc12 | 88.0 | 78.1 | x | x | x | x
COc1ccc2nc(N=Nc3c(O)ccc4ccccc34)sc2c1 | 5.3* | 6.5 | x | x | x | x
CC(=O)N1CCN(c2ccc(NC(=O)c3ccc(C(C)(C)C)cc3)cc2)CC1 | 5.9* | 5.8 | 33.5* | -1.5 | 96.7 | 51.2
Cc1c(NC2=C(Cl)C(=O)N(c3ccccc3)C2=O)c(=O)n(-c2ccccc2)n1C | 92.6 | 85.0 | 4.8* | -0.48 | 99.9 | 105.6
COc1cccc(OC)c1-c1nn2c(-c3ccccc3Cl)nnc2s1 | 85.5 | 84.8 | 69.5 | -3.02* | 92.4 | 78.4
O=C1c2ccccc2C2=Nc3ccccc3SC(c3cccc(F)c3)C12 (stereo not drawn) | 2.2* | 3.5* | x | x | x | x
Cc1[nH]c(=O)[nH]c(=O)c1CSc1nnc([C@@H](NC(=O)OC(C)(C)C)C(C)C)o1 | 85.7 | 98.2 | 91.9 | 0.37 | 84.3 | 98.6
Clc1ccc(C(c2nnnn2C2CCCC2)N2CCN(Cc3ccncc3)CC2)cc1 (stereo not drawn) | 78.2 | 72.9 | x | -0.67 | x | x
CCC1(C)Cc2c(sc3nc(NN)n(C)c(=O)c23)CO1 (stereo not drawn) | 37.2 | 59.6 | 12.4* | -0.7 | 88.7 | 76.7
COCCN1C=C(C(=O)OC)C(c2cc(Br)c(OC)c(OC)c2)C(C(=O)OC)=C1 | 95.1 | 83.0 | 63.9 | -3.4* | 91.0 | 83.7
O=C(NC1CCCCC1)N(Cc1cc2cc3c(cc2[nH]c1=O)OCCO3)C1CCCCC1 | 74.3 | 77.0 | 35.6* | -0.75 | 85.4 | 85.1
CC(=O)Nc1ccc(S(=O)(=O)N2CCN(c3nc(NC4CCCC4)c4ccccc4n3)CC2)cc1 | 1.5* | 1.5* | 1.4* | -3.01* | 84.5 | 10.6*
SMILES | bCat KO growth | HCT116 PTEN-null | H69AR inhibit | PTK2B oligo ant | Fibroblast inh | HUVEC prolif 384
CCOC(=O)c1c(NC(C)=O)sc2c1CCC(C=NCCCN(CC)CC)=C2Sc1ccccc1 | x | x | 0.7* | -1.82 | 68.6 | 3.2*
CCOC(=O)c1c(NC(=O)C2COc3ccccc3O2)sc2c1CC(C)(C)NC2(C)C (stereo not drawn) | 2.3* | 0.7* | x | x | x | x
COc1cccc(C(=O)N/N=C(/c2ccccc2)c2ccccn2)c1 | 5.0* | 1.9* | x | 0.34 | x | x
CC(C)C(NS(=O)(=O)c1cccs1)C(=O)N1CCc2ccccc2C1 (stereo not drawn) | 97.8 | 86.0 | 104.8 | -0.64 | 80.7 | 89.3
COc1ccc(/C=N/Nc2nnc(-c3ccccc3)c(=O)[nH]2)cc1 | 4.5* | 2.9* | x | x | x | x
O=[N+]([O-])c1nn(-c2ccc3c(c2)OCCO3)n(O)c1=NCc1ccc(F)cc1 | 87.0 | 85.9 | x | x | x | x
Cc1onc(-c2ccccc2)c1C(=O)N1CCN(C)CC1 | 94.4 | 100.0 | 85.2 | -0.43 | 96.9 | 94.6
CCn1c(SCC(=O)NC2CCCCC2)nc2c(c1=O)SC(C)C2 (stereo not drawn) | 99.8 | 90.9 | 38.9* | 0.25 | 94.4 | 89.9
COc1ccc(N2CCN(/C(=N\S(=O)(=O)c3ccccc3)Nc3nc(C)cc(C)n3)CC2)cc1 | 94.3 | 104.4 | 92.9 | -0.68 | 96.5 | 128.8
COc1ccccc1-c1cc(-c2ccccc2)nc(SC(C(N)=O)c2ccccc2)c1C#N (stereo not drawn) | 53.8 | 3.5* | x | -2.87 | x | x
O=C(CN1CCCCC1)Nc1ccc(S(=O)(=O)N2CCCCCC2)cc1 | 79.7 | 90.7 | 101.0 | 0.67 | 89.8 | 100.2
CCOC(=O)c1cc2sccc2n1CC(=O)Nc1ccc2c(c1)OCCO2 | 92.8 | 80.6 | 38.4* | -3.93* | 91.5 | 94.1
Cc1cc(=O)n2[nH]c(C)c(-c3ccc(Cl)cc3)c2n1 | 21.2 | 18.1 | 36.1* | -0.11 | 78.5 | 70.8
Fc1cccc(C2NN=C(c3ccccc3)S2)c1 (stereo not drawn) | 83.5 | 78.9 | x | x | x | x
CCOC(=O)Nc1cc(=O)c2ccccc2o1 | 23.6 | 26.9 | 14.3* | 0.71 | x | 61.4
CS(=O)(=O)c1nc(-c2ccc(Br)cc2)cc(-c2ccccc2)c1C#N | 1.6* | 2.1* | 1.2* | -1.29 | 1.9* | 20.3*
CC(C)n1cc(/C=C(\C#N)S(=O)(=O)c2ccccc2)c2ccccc21 | 89.0 | 96.2 | 33.7* | -2.35 | 92.0 | 85.7
O=[n+]1c2c(n([O-])c3c1CCCC3)CCCCC2 | 115.1 | 96.6 | 95.1 | 0.45 | 101.5 | 95.7
CN(C)CCCn1c(SCC(=O)N2c3ccccc3Sc3ccccc32)nc2ccccc2c1=O | 1.6* | 1.7* | x | x | x | x
COc1ccc(C(=O)Oc2coc(CSc3nnc(NC(=O)c4cccs4)s3)cc2=O)cc1 | 85.3 | 91.8 | x | x | x | x
CSC(=Nc1cccc(C)c1)NC#N | 84.0 | 91.8 | x | x | x | x
CCn1cc(C(=O)NCc2ccc3c(c2)OCO3)c(=O)c2cc(F)c(N3CCN(C)CC3)cc21 | 2.5* | 2.3* | 21.0* | -1.02 | 92.5 | 79.1
COC(=O)c1ccc(NC(=O)c2ccccc2N(C)S(=O)(=O)c2ccccc2)cc1 | 89.3 | 93.9 | x | -2.35 | x | x
